Laboratory results taken from ChEMBL document CHEMBL1127431, “Cholinergic agents structurally related to furtrethonium. 2. Synthesis and antimuscarinic activity of a series of N-[5-[(1'-substituted-acetoxy) methyl]-2-furfuryl]dialkylamines” (J Med Chem, 1994).

Legend:
[1] = molecular target: Muscarinic acetylcholine receptor M3 (Rattus norvegicus) (UniProt P08483); assay: In vitro antimuscarinic activity against the M3 muscarinic receptor subtype in rat bladder
In short: (§1)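 Rat urinary detrusor strips (extratrigonal, 1 cm × 2 mm), fasted overnight, isotonic recording at 1 g resting tension; 30–45 min equilibration. Cumulative furtrethonium curves in 0.5 log-unit increments, repeated until two matched, then final curve after ≥30 min with test compound. E50 by four-parameter logistic fit; pKb = log(DR−1) − log[B], mean ± SE.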

[2] = molecular target: T1, Muscarinic acetylcholine receptor M2 (Homo sapiens) (UniProt P08172); assay: In vitro antimuscarinic activity against the M2 muscarinic receptor subtype in guinea pig atria; settings: Cavia porcellus; target entry is the homologue from another species
T1 sequence (whole entry): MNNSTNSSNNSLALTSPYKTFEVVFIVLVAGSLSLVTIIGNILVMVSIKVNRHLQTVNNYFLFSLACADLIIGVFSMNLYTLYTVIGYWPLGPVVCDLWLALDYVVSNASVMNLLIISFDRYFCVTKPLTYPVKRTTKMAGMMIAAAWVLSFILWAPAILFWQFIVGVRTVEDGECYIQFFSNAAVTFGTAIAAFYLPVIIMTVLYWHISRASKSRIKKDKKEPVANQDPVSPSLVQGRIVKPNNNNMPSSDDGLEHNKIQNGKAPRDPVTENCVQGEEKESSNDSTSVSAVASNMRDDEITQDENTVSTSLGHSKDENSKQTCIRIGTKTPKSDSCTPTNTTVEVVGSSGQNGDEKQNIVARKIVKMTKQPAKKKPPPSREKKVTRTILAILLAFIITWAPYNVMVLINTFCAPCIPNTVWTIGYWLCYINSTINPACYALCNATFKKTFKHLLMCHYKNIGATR
In short: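 Guinea pig atria (both), fasted overnight, resting tension 1 g, force recorded; 30–45 min equilibration. Cumulative carbachol curves in 0.25 log-unit increments, repeated until two matched, then final curve after ≥30 min with test compound. E50 from four-parameter logistic fit; pKb = log(DR−1) − log[B], mean ± SE.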

[3] = molecular target: Muscarinic acetylcholine receptor M3 (Rattus norvegicus) (UniProt P08483); assay: In vitro antimuscarinic activity against the M3 muscarinic receptor subtype in rat ileum; assay type: tissue-based
In short: as §1, with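 “Rat longitudinal ileum segments (~2 cm),” for “Rat urinary detrusor strips (extratrigonal, 1 cm × 2 mm),”, “at 0.5” for “at 1”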

Chain of Muscarinic acetylcholine receptor M3 (Rattus norvegicus) (P08483 whole entry, looked up): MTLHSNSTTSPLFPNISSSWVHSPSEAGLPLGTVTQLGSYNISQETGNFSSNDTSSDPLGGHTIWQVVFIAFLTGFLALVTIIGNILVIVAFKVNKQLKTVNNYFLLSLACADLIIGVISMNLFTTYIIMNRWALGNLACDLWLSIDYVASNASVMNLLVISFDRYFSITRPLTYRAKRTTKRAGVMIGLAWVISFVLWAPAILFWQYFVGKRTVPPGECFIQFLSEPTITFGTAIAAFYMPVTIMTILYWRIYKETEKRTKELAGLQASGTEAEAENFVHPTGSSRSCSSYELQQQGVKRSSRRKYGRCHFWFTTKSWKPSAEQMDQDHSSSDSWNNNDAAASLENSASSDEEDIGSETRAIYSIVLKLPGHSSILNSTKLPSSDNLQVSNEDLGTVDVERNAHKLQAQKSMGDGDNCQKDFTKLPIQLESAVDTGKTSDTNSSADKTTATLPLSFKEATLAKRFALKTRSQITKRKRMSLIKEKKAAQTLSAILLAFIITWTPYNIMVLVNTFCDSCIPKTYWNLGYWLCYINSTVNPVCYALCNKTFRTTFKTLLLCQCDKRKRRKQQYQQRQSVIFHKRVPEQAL

Structure (SMILES)	pKb [1]	pKb [2]	pKb [3]
CCN(CC)Cc1ccc(COC(=O)C(c2ccccc2)C2CCCCC2)o1 (stereo not given)	6	< 5	6.7
O=C(OCc1ccc(CN2CCCCC2)o1)C(c1ccccc1)C1CCCCC1 (stereo not given)	5.3	< 5	6.3
O=C(OCc1ccc(CN2CCOCC2)o1)C(c1ccccc1)C1CCCCC1 (stereo not given)	5.7	< 5	5.5
CC(C)N(C)Cc1ccc(COC(=O)C(c2ccccc2)C2CCCCC2)o1 (stereo not given)	6.7	5	7
CN(Cc1ccccc1)Cc1ccc(COC(=O)C(c2ccccc2)C2CCCCC2)o1 (stereo not given)	< 5	< 5	< 5
CCCN(C)Cc1ccc(COC(=O)C(c2ccccc2)C2CCCCC2)o1 (stereo not given)	6	< 5	6.8
O=C(OCc1ccc(CN2CCC(O)CC2)o1)C(c1ccccc1)C1CCCCC1 (stereo not given)	6	< 5	6.5
CN(C)Cc1ccc(COC(=O)C2c3ccccc3-c3ccccc32)o1	5.6	4.8	5.8
CN(C)Cc1ccc(COC(=O)C2c3ccccc3Oc3ccccc32)o1	6.6	6.5	7.1
CN(C)Cc1ccc(COC(=O)C(O)(C2CCCCC2)C2CCCCC2)o1	7.2	< 5	7.1
CCCCCN(C)Cc1ccc(COC(=O)C(c2ccccc2)C2CCCCC2)o1 (stereo not given)	< 5	< 5	6.9
CN(Cc1ccc(COC(=O)C(c2ccccc2)C2CCCCC2)o1)C1CCCCC1 (stereo not given)	< 5	< 4.5	6.5
CN(C)Cc1ccc(COC(=O)C(c2ccccc2)c2ccccc2)o1	6.5	5.9	6.5
O=C(OCc1ccc(CN2CCCCC2)o1)C(c1ccccc1)c1ccccc1	6.2	< 5	6
CN(C)Cc1ccc(COC(=O)C(c2ccccc2)C2CCCCC2)o1 (stereo not given)	7.2	5.9	7.3
